Measurements as given in ChEMBL document CHEMBL1154833, “Curcuminoid analogs with potent activity against Trypanosoma and Leishmania species” (Eur J Med Chem, 2010).

What was measured:
[1] = system: Trypanosoma brucei brucei; experiment: Antitrypanosomal activity against diminazene-resistant Trypanosoma brucei brucei deltaTbat1-KO after 48 hrs by alamar blue assay; type: functional, organism-based
[2] = system: Leishmania major; experiment: Antileishmanial activity against Leishmania major Friedlin promastigotes after 48 hrs by alamar blue assay; type: functional, organism-based; settings: Leishmania major, Friedlin, 48 h; read-out: EC50
In short: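 L. major Friedlin promastigotes grown in HOMEM with 10% FBS at 25 °C. Alamar Blue fluorescence assay in 96-well plates. 3–6 independent experiments unless noted.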

[3] = system: Trypanosoma evansi; experiment: Antitrypanosomal activity against Trypanosoma evansi ITMAV170475 after 48 hrs by alamar blue assay; type: functional, organism-based; settings: ITMAV170475, 48 h
In short: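 Culture-adapted T. evansi ITMAV170475 seeded at 1.5 ×10⁵ trypanosomes/ml in HMI9/20% FBS. Exposed to compound for 48 h, then incubated with Alamar Blue for 24 h, all at 37 °C under CO2. Assay validated against hemocytometer cell counts. EC50 from a variable-slope sigmoid fit.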

[4] = system: Trypanosoma brucei brucei; experiment: Selectivity ratio of EC50 for Trypanosoma brucei brucei B48 to EC50 for Trypanosoma brucei brucei 427; type: functional
In short: (§1)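 T. b. brucei bloodstream forms (strain 427, its ΔTbAT1 clone, and the pentamidine-adapted B48 line derived from it) cultured in HMI9 with 10% FBS at 37 °C under CO2. EC50 for each line from the Alamar Blue fluorescence assay with sigmoid fitting, and the ratio taken between lines.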

[5] = system: Trypanosoma brucei brucei; experiment: Antitrypanosomal activity against multidrug-resistant Trypanosoma brucei brucei B48 after 48 hrs by alamar blue assay; type: functional, organism-based; settings: B48, 48 h
[6] = system: HEK293; experiment: Cytotoxicity against HEK293 cells after 16 hrs by alamar blue assay; type: cell-based, Homo sapiens; settings: Homo sapiens, HEK293, 16 h; read-out: EC50
In short: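 HEK293T cells grown in DMEM-based medium with 10% newborn bovine serum at 37 °C, 5% CO2. Doubling dilutions of compound added for 16 h, then resazurin added. Fluorescence read at emission 590 nm after a further 24 h.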

[7] = system: Leishmania mexicana; experiment: Antileishmanial activity against Leishmania mexicana MNYC/BZ/62/M379 amastigotes after 48 hrs by alamar blue assay; type: functional, organism-based; settings: Leishmania mexicana, MNYC/BZ/62/M379, 48 h; read-out: EC50
In short: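 Axenic L. mexicana MNYC/BZ/62/M379 amastigotes kept at 33 °C under CO2 in Schneider's Drosophila medium with 20% FBS and 0.3% gentamycin. Alamar Blue fluorescence read-out.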

[8] = system: Trypanosoma brucei brucei; experiment: Antitrypanosomal activity against Trypanosoma brucei brucei 427 after 48 hrs by alamar blue assay; type: functional, organism-based; settings: Trypanosoma brucei, 427, 48 h; read-out: EC50
[9] = system: Trypanosoma brucei brucei; experiment: Selectivity ratio of EC50 for Trypanosoma brucei brucei 427 to EC50 for Trypanosoma brucei brucei deltaTbat1-KO; type: functional; in short: as §1
[10] = Selectivity index, ratio of EC50 for HEK cells to EC50 for Trypanosoma brucei brucei 427; type: toxicity, cell-based, HEK293; settings: human, HEK cells versus Trypanosoma brucei brucei 427; read-out: Ratio EC50
[11] = Selectivity index, ratio of EC50 for HEK cells to EC50 for Trypanosoma brucei brucei B48; type: toxicity, cell-based, HEK293; settings: human, HEK cells versus Trypanosoma brucei brucei B48; read-out: Ratio EC50
[12] = system: Trypanosoma brucei brucei; experiment: Selectivity ratio of EC50 for Trypanosoma brucei brucei 427 to EC50 for Trypanosoma brucei brucei B48; type: functional; in short: as §1
[13] = system: Trypanosoma brucei brucei; experiment: Antitrypanosomal activity against Trypanosoma brucei brucei GUTat 3.1; type: functional, organism-based
[14] = Selectivity index, ratio of EC50 for HEK cells to EC50 for Leishmania major Friedlin promastigotes; type: toxicity, cell-based, HEK293; settings: human, HEK cells versus Leishmania major Friedlin promastigotes; read-out: Ratio EC50
In short: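 Ratio of HEK EC50 to parasite EC50. For HEK293T cells in DMEM with 10% newborn bovine serum at 37 °C and 5% CO2, doubling dilutions of compound were added for 16 h, then Alamar Blue, and fluorescence (em 590 nm) was read after another 24 h. L. major Friedlin promastigotes were grown in HOMEM with 10% FBS at 25 °C and tested by Alamar Blue. EC50 values came from sigmoid non-linear regression.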

Row | Compound | EC50 [1] [µM] | EC50 [2] [µM] | EC50 [3] [µM] | Ratio EC50 [4] | EC50 [5] [µM] | EC50 [6] [µM] | EC50 [7] [µM] | EC50 [8] [µM] | Ratio EC50 [9] | selectivity ratio [10] | selectivity ratio [11] | Ratio EC50 [12] | EC50 [13] [µM] | selectivity ratio [14]
1 | COc1cc(/C=C/C(=O)CC(=O)/C=C/c2ccc(O)c(O)c2)ccc1O | 1.1 | 4.3 | 1.1 | 3.1 | 2.7 | 36 | 3.2 | 0.87 | – | – | – | – | – | –
2 | COc1cc(/C=C/C(=O)CC(=O)/C=C/c2ccc(OC(=O)c3ccccc3)c(OC)c2)ccc1O | 3.8 | 9.3 | 1.5 | – | 2.1 | 94 | 76 | 3.1 | – | – | – | – | – | –
3 | O=C(/C=C/c1ccc(O)cc1)CC(=O)/C=C/c1ccc(O)c(O)c1 | 1.8 | 22 | – | – | 1 | 30 | 21 | 0.65 | 2.7 | – | – | – | – | –
4 | COc1cc(CC/C=C/C(=O)CCc2ccc(O)c(OC)c2)ccc1O | 0.082 | 8.9 | 0.17 | – | 0.023 | 24 | 17 | 0.053 | – | 453 | > 1000 | – | – | –
5 | C=CCOc1ccc(/C=C/C(=O)CC(=O)/C=C/c2ccc(O)c(OC)c2)cc1OC | 2.2 | 5.7 | 1.6 | 5 | 12 | 270 | 12 | 2.4 | – | – | – | – | – | –
6 | C=CCOc1ccc(/C=C/C(=O)CC(=O)/C=C/c2ccc(OCC=C)c(OC)c2)cc1OC | 1.9 | 25 | 5.6 | 3.6 | 5.8 | > 500 | > 100 | 1.6 | – | – | – | – | – | –
7 | COc1cc(/C=C/C(=O)CC(=O)/C=C/c2ccc(OCC=C(C)C)c(OC)c2)ccc1OCC=C(C)C | 1.6 | > 100 | – | – | 1.3 | > 1000 | 27 | 1.2 | – | > 1000 | – | – | – | –
8 | COc1cc(/C=C/C(=O)CC(=O)/C=C/c2ccc(OC(=O)c3ccccc3)cc2)ccc1O | 7.8 | 20 | 2.9 | – | 7.8 | > 500 | > 100 | 3.7 | – | – | – | – | – | –
9 | COc1ccc(CC/C=C/C(=O)CCc2ccc(OC)c(OC)c2)cc1OC | 1.6 | 12 | – | – | 0.023 | 26 | 28 | 1.9 | – | – | – | 83 | – | –
10 | COc1cc(/C=C/C(=O)/C=C/CCc2ccc(O)c(OC)c2)ccc1O | 0.22 | 2.7 | 0.21 | – | 0.1 | 8.1 | 4.6 | 0.22 | – | – | – | – | – | –
11 | COc1cc(CC/C=C/C(O)CCc2ccc(O)c(OC)c2)ccc1O (stereo not given) | 42 | 50 | – | – | 6.3 | 130 | 64 | 40 | – | 3 | – | – | – | –
12 | COc1cc(/C=C/C(=O)CC(=O)/C=C/c2ccc(O)c(OC)c2)ccc1O [CURCUMIN] | 4.7 | 33 | 2 | – | 2.9 | 37 | 16 | 2.5 | – | – | – | – | 4.8 | –
13 | CC(=O)NCC(=O)O.N=C(N)c1ccc(/N=N/Nc2ccc(C(=N)N)cc2)cc1 [DIMINAZEN ACETURATE] | – | – | – | – | – | – | – | – | 20 | – | – | – | – | –
14 | N=C(N)c1ccc(/N=N/Nc2ccc(C(=N)N)cc2)cc1 [DIMINAZENE] | 2.4 | – | 0.018 | – | 1 | – | – | 0.12 | – | – | – | – | – | –
15 | COc1cc(CCC(=O)CC(O)CCc2ccc(O)c(OC)c2)ccc1O (stereo not given) [HEXAHYDROCURCUMIN] | 38 | > 100 | – | – | 5.9 | 370 | > 100 | 17 | – | – | – | – | – | –
16 | O=C(CCc1ccc(O)cc1)CC(=O)CCc1ccc(O)cc1 [LETESTUIANIN C] | 4 | 80 | – | – | 5.1 | 350 | 64 | 2.5 | – | – | – | – | – | –
17 | COc1cc(CCC(=O)CC(=O)CCc2ccc(O)c(OC)c2)ccc1O [TETRAHYDROCURCUMIN] | 37 | 90 | – | – | 12 | 120 | 43 | 21 | – | – | – | – | – | –
18 | COc1ccc(/C=C/C(=O)CC(=O)/C=C/c2ccc(OC)c(OC)c2)cc1OC [TETRAMETHOXYCURCUMIN] | 0.62 | 2.8 | – | – | 0.77 | 200 | 10 | 0.45 | – | – | – | – | – | 70
